ChEMBL document CHEMBL3992505, “Optimization of substituted imidazobenzodiazepines as novel asthma treatments” (Eur J Med Chem, 2017)
Active and inactive are the calls of the source. The calls are words filed in the database; no cut-off is given here.

Assays:
[1] = Cytotoxicity in human BEAS2B cells after 48 hrs by Cell-titer Glo reagent based assay; set-up: species or system BEAS-2B; conditions: read-out: LD50
Outline: (§1)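 Cells (HEK293, HepG2 or BEAS2B) exposed to compounds at a range of concentrations for 48 h; viability read by Cell-Titer Glo luminescence. Normalized to DMSO (negative) and 3-dibutylamino-1-(4-hexyl-phenyl)-propan-1-one at 150 μM final in DMSO (positive).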

Blood [2] = experiment: Drug metabolism in mouse blood assessed as (S)-7-Methoxy-N-methyl-9-oxo-11,12,13,13a-tetrahydro-9H-benzo[e]imidazo[5,1-c]pyrrolo[1,2-a][1,4]diazepine-1-carboxamide formation at 5 mg/kg, ip after 3 mins by LC/MS/MS analysis; type: ADME, organism-based; conditions: in vivo, 0.05 h
Blood [3] = experiment: Half life in mouse blood assessed as (S)-7-Methoxy-N-methyl-9-oxo-11,12,13,13a-tetrahydro-9H-benzo[e]imidazo[5,1-c]pyrrolo[1,2-a][1,4]diazepine-1-carboxamide at 5 mg/kg, ip by LC/MS/MS analysis; type: ADME, organism-based; conditions: in vivo
Mus musculus = experiment: Antiasthamatic effect in BALB/c mouse model of ovalbumin-induced asthma assessed as inhibition of airway hyperresponsiveness at 40 mg/kg, ip bid for 5 days; type: functional, organism-based
Blood [4] = experiment: Elimination rate constant in mouse blood assessed as (S)-7-Methoxy-N-methyl-9-oxo-11,12,13,13a-tetrahydro-9H-benzo[e]imidazo[5,1-c]pyrrolo[1,2-a][1,4]diazepine-1-carboxamide at 5 mg/kg, ip by LC/MS/MS analysis; type: ADME, organism-based; conditions: in vivo
[5] = Tmax in mouse lung at 5 mg/kg, ip by LC/MS/MS analysis; type: ADME, organism-based
[6] = target: T1, GABA-A receptor; alpha-1/beta-3/gamma-2 (Homo sapiens, UniProt P14867+P18507+P28472); experiment: Activity at GABAA alpha1beta3gamma2 receptor (unknown origin) expressed in HEK293T cells assessed as potentiation of GABA-mediated increase in channel current under holding potential at -80 mV at 1 uM by patch clamp assay; type: cell-based
T1 sequence (P14867 whole entry): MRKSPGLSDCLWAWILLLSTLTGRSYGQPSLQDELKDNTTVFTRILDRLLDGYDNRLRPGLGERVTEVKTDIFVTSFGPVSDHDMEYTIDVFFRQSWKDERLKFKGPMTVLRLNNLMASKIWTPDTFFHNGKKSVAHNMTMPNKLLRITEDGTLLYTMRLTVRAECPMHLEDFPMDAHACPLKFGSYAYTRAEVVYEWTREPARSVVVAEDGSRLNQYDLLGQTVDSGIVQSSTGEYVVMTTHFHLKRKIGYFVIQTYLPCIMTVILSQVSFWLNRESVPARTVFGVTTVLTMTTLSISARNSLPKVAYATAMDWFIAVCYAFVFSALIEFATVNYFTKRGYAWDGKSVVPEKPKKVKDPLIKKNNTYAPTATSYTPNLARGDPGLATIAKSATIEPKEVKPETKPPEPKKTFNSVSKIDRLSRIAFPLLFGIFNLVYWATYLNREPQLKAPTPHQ
T1 sequence (P18507 whole entry): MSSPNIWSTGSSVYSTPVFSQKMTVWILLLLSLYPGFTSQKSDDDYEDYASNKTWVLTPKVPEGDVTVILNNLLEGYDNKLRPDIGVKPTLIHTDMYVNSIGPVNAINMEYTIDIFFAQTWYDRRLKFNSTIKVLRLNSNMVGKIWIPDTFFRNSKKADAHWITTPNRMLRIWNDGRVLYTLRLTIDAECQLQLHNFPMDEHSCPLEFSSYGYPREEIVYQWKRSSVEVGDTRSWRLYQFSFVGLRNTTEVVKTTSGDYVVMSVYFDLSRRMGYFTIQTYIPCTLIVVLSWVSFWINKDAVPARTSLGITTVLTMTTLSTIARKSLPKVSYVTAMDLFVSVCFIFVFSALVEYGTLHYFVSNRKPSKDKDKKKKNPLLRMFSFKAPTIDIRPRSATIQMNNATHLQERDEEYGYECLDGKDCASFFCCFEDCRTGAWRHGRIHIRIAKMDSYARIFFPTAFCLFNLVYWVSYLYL
T1 sequence (P28472 whole entry): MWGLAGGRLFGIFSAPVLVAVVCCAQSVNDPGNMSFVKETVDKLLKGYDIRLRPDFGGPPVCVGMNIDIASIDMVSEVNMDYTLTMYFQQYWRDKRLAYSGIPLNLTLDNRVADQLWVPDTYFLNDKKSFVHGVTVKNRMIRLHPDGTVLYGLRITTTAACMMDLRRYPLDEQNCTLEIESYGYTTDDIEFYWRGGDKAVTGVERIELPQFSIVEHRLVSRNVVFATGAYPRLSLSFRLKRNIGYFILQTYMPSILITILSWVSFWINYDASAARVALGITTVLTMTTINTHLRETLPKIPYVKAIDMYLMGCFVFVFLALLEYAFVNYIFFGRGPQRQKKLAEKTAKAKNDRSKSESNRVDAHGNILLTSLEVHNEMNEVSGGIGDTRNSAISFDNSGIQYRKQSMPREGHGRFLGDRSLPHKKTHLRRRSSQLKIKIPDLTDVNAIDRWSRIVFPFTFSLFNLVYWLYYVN

[7] = Cmax in mouse blood at 5 mg/kg, ip by LC/MS/MS analysis; type: ADME, organism-based; set-up: dose 5 mg/kg, route intraperitoneal
Brain [8] = experiment: AUC (0 to t) in mouse brain at 5 mg/kg, ip by LC/MS/MS analysis; type: ADME, organism-based; conditions: in vivo
Blood [9] = experiment: Cmax in mouse blood assessed as (S)-7-Methoxy-N-methyl-9-oxo-11,12,13,13a-tetrahydro-9H-benzo[e]imidazo[5,1-c]pyrrolo[1,2-a][1,4]diazepine-1-carboxamide at 5 mg/kg, ip by LC/MS/MS analysis; type: ADME, organism-based; set-up: dose 5 mg/kg, route intraperitoneal; conditions: in vivo
[10] = Cytotoxicity in HEK293 cells after 48 hrs by Cell-titer Glo reagent based assay; conditions: human, read-out: LD50; outline: as §1
[11] = Half life in mouse lung at 5 mg/kg, ip by LC/MS/MS analysis; type: ADME, organism-based
[12] = Half life in mouse brain at 5 mg/kg, ip by LC/MS/MS analysis; type: ADME, organism-based
Lung = experiment: AUC (0 to t) in mouse lung at 5 mg/kg, ip by LC/MS/MS analysis; type: ADME, organism-based; conditions: in vivo
[13] = Elimination rate constant in mouse lung at 5 mg/kg, ip by LC/MS/MS analysis; type: ADME, organism-based
[14] = Elimination rate constant in mouse brain at 5 mg/kg, ip by LC/MS/MS analysis; type: ADME, organism-based
Liver [15] = experiment: Metabolic stability in mouse liver microsomes assessed as compound remaining at 10 uM after 1 hr by LC-MS/MS analysis; type: ADME, microsome
Outline: (§2)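 Compound stability was measured in human or mouse liver microsomes as percent remaining after 1 h. Data came from two independent experiments, each run in triplicate.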

Liver [16] = experiment: Metabolic stability in human liver microsomes assessed as compound remaining at 10 uM after 1 hr by LC-MS/MS analysis; type: ADME, microsome; outline: as §2
Brain [17] = experiment: Cmax in mouse brain at 5 mg/kg, ip by LC/MS/MS analysis; type: ADME, organism-based; set-up: dose 5 mg/kg, route intraperitoneal; conditions: in vivo

COc1ccc2c(c1)C(=O)N1CCC[C@H]1c1c(C(=O)N(C)C)ncn1-2
CC50 at 48 h [1]: > 400 µM
Drug metabolism (Blood [2]): Metabolite_Detected
t1/2 (Blood [3]): 24.3 min
Activity (Mus musculus): Active
Kel (Blood [4]): 0.028 min⁻¹
Tmax [5]: 3 min
Activity [6]: 161 to 179%
Cmax [7]: 691 ng/mL
AUCt (Brain [8]): 2701 ng·min/g
Cmax (Blood [9]): 1176 ng/g
CC50 at 48 h [10]: > 400 µM
half-life [11]: 11.7 min
half-life [12]: 10.3 min
AUCt (Lung): 764 ng·min/g
k el [13]: 0.000983 s⁻¹
k el [14]: 0.00112 s⁻¹
Stability (Liver [15]): 82.5%
Stability (Liver [16]): 92.4%
Cmax (Brain [17]): 123 ng/g
